For experiment [1], the target named is T1, Cathepsin D (Homo sapiens, UniProt P07339). Kind of experiment: Inhibitory activity against human cathepsin D. Put shortly:
(§1)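 Human liver Cat D, 50 ng/mL pro-form, activated 20 min at 37 °C in 100 mM sodium acetate pH 4.5, 10% glycerol, 0.01% Tween 20. Inhibitor (tested up to 2000 nM, final DMSO 1%) added before 3 μM DABCYL-Glu-Arg-Nle-Phe-Leu-Ser-Phe-Pro-EDANS. Fluorescence rise followed 10 min. IC50 from Langmuir fit assuming competitive inhibition; Ki = IC50/(1+[S]/Km).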

Experiment [2] relates to Plasmodium falciparum. The experiment is described as follows: In vitro percent inhibition of Plasmodium falciparum 3D7 in human erythrocyte at 5 uM. The class given is functional. An outline of the steps: (§2)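 Synchronous P. falciparum 3D7 early trophozoites (~1% haematocrit, 1% parasitaemia) in human erythrocytes, labelled with [3H]hypoxanthine 10 μCi mL⁻¹; compound added (1–5 μM final, DMSO up to 1% v/v), 30 h at 37 °C in gassed boxes to schizont stage. Filter-harvested, β-counted; radioactivity relative to DMSO-only wells; four independent experiments per concentration.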

For the next experiment, the target named is Plasmepsin I (Plasmodium falciparum, UniProt P39898). Kind of experiment: Inhibitory activity against protease plasmepsin-1 (Plm I) of Plasmodium falciparum. Put shortly: (§3)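 Plm II: 3 nM pro-enzyme, pro-sequence cleaved by 40 min room-temperature preincubation; Plm I amount matched to similar activity. Buffer 100 mM sodium acetate pH 4.5, 10% glycerol, 0.01% Tween 20. Inhibitor (up to 1500 nM Plm I, 2500 nM Plm II; 1% DMSO final), then 3 μM FRET substrate; fluorescence over 10 min. Competitive Langmuir IC50 converted to Ki via Michaelis–Menten Km.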

For the next experiment, the target named is Plasmepsin II (Plasmodium falciparum, UniProt P46925). The experiment is described as follows: Inhibitory activity against protease plasmepsin-2 (Plm II) of Plasmodium falciparum. An outline of the steps:
as §3

Experiment [3] deals with Plasmodium falciparum. Kind of experiment: Percent inhibition for Plasmodium falciparum at 5 uM. The class given is functional. Put shortly:
as §2

In experiment [4] the target is T1, Cathepsin D. The experiment is described as follows: Inhibitory activity against human Cathepsin D; Range. An outline of the steps: as §1

In general, Ki refers to the dissociation constant of the complex between target and ligand, obtained from inhibition or displacement. High values mean weaker binding, low ones tighter binding. Broadly, the inhibition is the drop in the measured response relative to a control, in per cent.

Plasmepsin I, sequence (P39898 whole entry): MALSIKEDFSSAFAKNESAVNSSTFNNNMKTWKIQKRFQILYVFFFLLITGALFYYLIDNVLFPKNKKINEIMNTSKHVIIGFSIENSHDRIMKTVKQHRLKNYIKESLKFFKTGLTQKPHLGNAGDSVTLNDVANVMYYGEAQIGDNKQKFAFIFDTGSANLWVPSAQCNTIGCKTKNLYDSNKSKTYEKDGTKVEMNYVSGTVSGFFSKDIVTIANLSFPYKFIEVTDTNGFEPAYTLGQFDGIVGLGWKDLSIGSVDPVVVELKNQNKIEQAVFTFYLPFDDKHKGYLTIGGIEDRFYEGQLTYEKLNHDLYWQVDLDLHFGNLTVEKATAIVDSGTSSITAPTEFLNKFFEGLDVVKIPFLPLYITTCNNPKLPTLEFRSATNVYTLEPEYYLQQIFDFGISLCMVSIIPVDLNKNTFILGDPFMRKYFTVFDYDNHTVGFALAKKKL
Plasmepsin II, sequence (P46925 whole entry): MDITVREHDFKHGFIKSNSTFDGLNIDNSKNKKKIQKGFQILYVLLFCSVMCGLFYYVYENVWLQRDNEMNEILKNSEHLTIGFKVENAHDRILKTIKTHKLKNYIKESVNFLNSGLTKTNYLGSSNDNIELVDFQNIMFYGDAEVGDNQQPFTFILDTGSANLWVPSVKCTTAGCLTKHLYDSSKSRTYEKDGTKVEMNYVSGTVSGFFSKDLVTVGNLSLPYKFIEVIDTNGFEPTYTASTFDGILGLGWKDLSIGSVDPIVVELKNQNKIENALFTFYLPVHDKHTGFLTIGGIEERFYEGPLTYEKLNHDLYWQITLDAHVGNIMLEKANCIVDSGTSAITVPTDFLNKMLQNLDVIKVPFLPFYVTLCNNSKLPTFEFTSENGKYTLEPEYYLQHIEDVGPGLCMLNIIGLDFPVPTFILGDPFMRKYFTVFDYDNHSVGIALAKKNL
T1 sequence (P07339 65-162 limits assumed): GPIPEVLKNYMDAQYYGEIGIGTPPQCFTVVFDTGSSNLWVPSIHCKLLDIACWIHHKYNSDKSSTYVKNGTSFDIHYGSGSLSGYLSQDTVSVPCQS
T1 sequence (P07339 169-412 limits assumed): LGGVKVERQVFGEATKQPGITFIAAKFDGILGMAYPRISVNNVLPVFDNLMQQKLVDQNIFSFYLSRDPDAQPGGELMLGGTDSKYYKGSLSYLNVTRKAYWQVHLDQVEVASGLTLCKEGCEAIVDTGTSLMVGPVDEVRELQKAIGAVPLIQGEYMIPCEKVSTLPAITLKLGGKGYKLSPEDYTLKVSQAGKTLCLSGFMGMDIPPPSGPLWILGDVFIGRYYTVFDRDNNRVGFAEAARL

As for `O=C(N[C@H]1c2ccccc2C[C@H]1O)[C@H](OC/C=C/c1ccc2c(c1)OCO2)[C@H](O)[C@@H](O)[C@@H](OC/C=C/c1ccc2c(c1)OCO2)C(=O)N[C@H]1c2ccccc2C[C@H]1O`, the Ki is > 2 µM on Cathepsin D [1], 0.0005 µM at Plasmepsin I and 0.014 µM at Plasmepsin II. The molecule further returned an inhibition at 5 µM in the experiment on Plasmodium falciparum [2] of 61%.

For `O=C(N[C@H]1c2ccccc2C[C@H]1O)[C@H](OC/C=C/C=C/c1ccccc1)[C@H](O)[C@@H](O)[C@@H](OC/C=C/C=C/c1ccccc1)C(=O)N[C@H]1c2ccccc2C[C@H]1O`, the Ki was > 2 µM on Cathepsin D [1], 0.0044 µM on Plasmepsin I and 0.015 µM on Plasmepsin II.

For the molecule `O=C(N[C@H]1c2ccccc2C[C@H]1O)[C@H](OCc1ccccc1)[C@H](O)[C@@H](O)[C@@H](OCc1ccccc1)C(=O)N[C@H]1c2ccccc2C[C@H]1O`, the results for the Ki at Cathepsin D [1], on Plasmepsin I and at Plasmepsin II were > 2 µM, 0.025 µM and 0.085 µM, respectively.

Turning to `CNC(=O)[C@@H](NC(=O)[C@H](OCc1ccccc1)[C@H](O)[C@@H](O)[C@@H](OCc1ccccc1)C(=O)N[C@H](C(=O)NC)C(C)C)C(C)C`, on Plasmepsin II, the affinity corresponds to a Ki of 3.8 µM.

Regarding `CC(C)[C@H](NC(=O)CCc1c[nH]c2ccccc12)C(=O)N[C@@H](Cc1ccccc1)[C@@H](O)CN[C@@H](Cc1ccc(-c2ccccc2)cc1)C(N)=O`, the inhibition at 5 µM with Plasmodium falciparum [3] was determined as 56%. For the same molecule, the results for the Ki on Cathepsin D [1], on Plasmepsin I and at Plasmepsin II were 0.03 µM, 0.0026 µM and 0.011 µM, respectively.

As to `Cc1ccc(/C=C/CO[C@@H](C(=O)N[C@H]2c3ccccc3C[C@H]2O)[C@H](O)[C@@H](O)[C@@H](OC/C=C/c2ccc(C)cc2)C(=O)N[C@H]2c3ccccc3C[C@H]2O)cc1`, the Ki is > 2 µM at Cathepsin D [1], 0.0058 µM on Plasmepsin I and 0.129 µM on Plasmepsin II.

On to `O=C(N[C@H]1c2ccccc2C[C@H]1O)[C@H](OC/C=C/c1ccccc1)[C@H](O)[C@@H](O)[C@@H](OC/C=C/c1ccccc1)C(=O)N[C@H]1c2ccccc2C[C@H]1O`, for which the Ki on Cathepsin D [1] is > 2 µM; at Plasmepsin I, 0.0014 µM; at Plasmepsin II, 0.029 µM.

Consider `C[Si](C)(C)C#C/C=C/CO[C@@H](C(=O)N[C@H]1c2ccccc2C[C@H]1O)[C@H](O)[C@@H](O)[C@@H](OC/C=C/C#C[Si](C)(C)C)C(=O)N[C@H]1c2ccccc2C[C@H]1O`, for which the Ki is > 2 µM on Cathepsin D [1], 0.037 µM on Plasmepsin I and 0.13 µM at Plasmepsin II.

At Plasmepsin II, `C=CCO[C@@H](C(=O)N[C@H](C(=O)NC)C(C)C)[C@H](O)[C@@H](O)[C@@H](OCC=C)C(=O)N[C@H](C(=O)NC)C(C)C` registered a Ki of 4.1 µM.

Take `C=CCO[C@@H](C(=O)N[C@H]1c2ccccc2C[C@H]1O)[C@H](O)[C@@H](O)[C@@H](OCC=C)C(=O)N[C@H]1c2ccccc2C[C@H]1O`: the Ki on Cathepsin D [1] is > 2 µM; on Plasmepsin I, 0.163 µM; at Plasmepsin II, 0.096 µM. This molecule had an inhibition at 5 µM in the experiment with Plasmodium falciparum [2] of 0%.

Consider `C#C/C=C/CO[C@@H](C(=O)N[C@H]1c2ccccc2C[C@H]1O)[C@H](O)[C@@H](O)[C@@H](OC/C=C/C#C)C(=O)N[C@H]1c2ccccc2C[C@H]1O`, for which the Ki was > 2 µM at Cathepsin D [1], 0.032 µM on Plasmepsin I and 0.037 µM at Plasmepsin II.

Regarding `O=C(N[C@H]1c2ccccc2C[C@H]1O)[C@H](OC/C=C/Br)[C@H](O)[C@@H](O)[C@@H](OC/C=C/Br)C(=O)N[C@H]1c2ccccc2C[C@H]1O`, the Ki on Cathepsin D [1] is > 2 µM; on Plasmepsin I, 0.027 µM; on Plasmepsin II, 0.047 µM.

Take `C=CCO[C@@H](CN[C@H]1c2ccccc2C[C@H]1O)[C@H](O)[C@@H](O)[C@@H](OCC=C)C(=O)N[C@H]1c2ccccc2C[C@H]1O`: in the experiment on Plasmodium falciparum [2], the inhibition at 5 µM was 50%. In addition, the Ki was > 1.5 µM at Plasmepsin I, > 2.5 µM on Plasmepsin II and > 2 µM on Cathepsin D [4].

For the molecule `COc1ncc(/C=C/CO[C@@H](C(=O)N[C@H]2c3ccccc3C[C@H]2O)[C@H](O)[C@@H](O)[C@@H](OC/C=C/c2cnc(OC)nc2OC)C(=O)N[C@H]2c3ccccc3C[C@H]2O)c(OC)n1`, the results for the Ki on Cathepsin D [1], on Plasmepsin I and at Plasmepsin II were > 2 µM, 0.0084 µM and 0.013 µM, respectively. 5 µM produced 2% inhibition with Plasmodium falciparum [2].

On to `COC(=O)/C=C/C=C/CO[C@@H](C(=O)N[C@H]1c2ccccc2C[C@H]1O)[C@H](O)[C@@H](O)[C@@H](OC/C=C/C=C/C(=O)OC)C(=O)N[C@H]1c2ccccc2C[C@H]1O`, for which the Ki on Cathepsin D [1] was > 2 µM; on Plasmepsin I, 0.0037 µM; at Plasmepsin II it was 0.0089 µM. In addition, in the experiment with Plasmodium falciparum [2], at 5 µM the inhibition was 51%.

Consider `CC(=O)c1ccc(/C=C/CO[C@@H](C(=O)N[C@H]2c3ccccc3C[C@H]2O)[C@H](O)[C@@H](O)[C@@H](OC/C=C/c2ccc(C(C)=O)cc2)C(=O)N[C@H]2c3ccccc3C[C@H]2O)cc1`, for which the Ki at Cathepsin D [1] is > 2 µM; on Plasmepsin I, 0.0008 µM; at Plasmepsin II it was 0.006 µM. Besides, the inhibition at 5 µM in the experiment with Plasmodium falciparum [2] was 78%.

As for `O=C(N[C@H]1c2ccccc2C[C@H]1O)[C@H](OC/C=C/C#Cc1ccccc1)[C@H](O)[C@@H](O)[C@@H](OC/C=C/C#Cc1ccccc1)C(=O)N[C@H]1c2ccccc2C[C@H]1O`, the Ki was > 2 µM at Cathepsin D [1], 0.0072 µM on Plasmepsin I and 0.041 µM on Plasmepsin II.

With `Cc1noc(C)c1/C=C/CO[C@@H](C(=O)N[C@H]1c2ccccc2C[C@H]1O)[C@H](O)[C@@H](O)[C@@H](OC/C=C/c1c(C)noc1C)C(=O)N[C@H]1c2ccccc2C[C@H]1O`, the Ki on Cathepsin D [1] was > 2 µM; at Plasmepsin I, 0.023 µM; at Plasmepsin II it was 0.181 µM.

On to `O=C(N[C@H]1c2ccccc2C[C@H]1O)[C@H](OC/C=C/c1ccc(F)cc1)[C@H](O)[C@@H](O)[C@@H](OC/C=C/c1ccc(F)cc1)C(=O)N[C@H]1c2ccccc2C[C@H]1O`, for which the Ki was > 2 µM at Cathepsin D [1], 0.0025 µM at Plasmepsin I and 0.059 µM on Plasmepsin II.

In the case of `O=C(N[C@H]1c2ccccc2C[C@H]1O)[C@H](OC/C=C/c1ccsc1)[C@H](O)[C@@H](O)[C@@H](OC/C=C/c1ccsc1)C(=O)N[C@H]1c2ccccc2C[C@H]1O`, the Ki on Cathepsin D [1] is > 2 µM; on Plasmepsin I, 0.0013 µM; at Plasmepsin II, 0.015 µM.
